Experimental data as given in ChEMBL document CHEMBL1158495, “Quinolone carboxylic acids as a novel monoketo acid class of human immunodeficiency virus type 1 integrase inhibitors” (J Med Chem, 2009).

Tests used:
[1] = Cytotoxicity against human MT4 cells after 5 days by MTT assay; type: cell-based
Summary of the method: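 Uninfected MT-4 cells at 1 × 10^5 cells/mL in RPMI 1640 with 10% FBS, penicillin and streptomycin, exposed to compounds at 37 °C for 5 days. Viability by MTT (7.5 mg/mL solution); formazan taken up in acidic isopropanol containing 4% Triton-X, read at 595 nm.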

[2] = tested on: Human immunodeficiency virus 1; assay: Antiviral activity against HIV1 3B infected in human MT4 cells assessed as inhibition of viral replication after 5 days by MTT assay; type: functional, organism-based; conditions: Human immunodeficiency virus 1, 3B, MT4, 120 h
Summary of the method: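 MT-4 human T lymphoid cells at 1 × 10^5 cells/mL in RPMI 1640 with 10% FBS, penicillin and streptomycin; infected with strain IIIb at multiplicity 0.01, compounds added, 37 °C for 5 days. Viability read by MTT (7.5 mg/mL solution), formazan dissolved in acidic isopropanol with 4% Triton-X, absorbance at 595 nm.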

[3] = tested on: Human immunodeficiency virus 1; assay: Antiviral activity against HIV1 infected in human PBMN cells assessed as inhibition of viral replication in presence of 50% human serum; type: functional; conditions: Human immunodeficiency virus 1, PBMN
[4] = molecular target: Human immunodeficiency virus type 1 integrase (Human immunodeficiency virus 1, UniProt Q7ZJM1); assay: Inhibition of HIV1 integrase strand transfer activity
Chain of Human immunodeficiency virus type 1 integrase (Q7ZJM1 whole entry): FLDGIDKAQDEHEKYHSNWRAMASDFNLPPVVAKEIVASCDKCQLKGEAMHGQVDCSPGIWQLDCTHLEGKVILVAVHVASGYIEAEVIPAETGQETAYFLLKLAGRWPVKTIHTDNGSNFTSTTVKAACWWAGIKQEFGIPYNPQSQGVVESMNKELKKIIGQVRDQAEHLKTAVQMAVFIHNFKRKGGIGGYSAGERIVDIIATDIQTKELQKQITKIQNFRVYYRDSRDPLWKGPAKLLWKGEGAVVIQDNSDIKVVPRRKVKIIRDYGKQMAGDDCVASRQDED

Structure (SMILES)	CC50 at 120 h [1] [nM]	EC50 [2] [nM]	EC90 [3] [nM]	IC50 [4] [nM]
COc1cc2c(cc1Cc1cccc(Cl)c1F)c(=O)c(C(=O)O)cn2CCO	5300	20	–	–
COc1cc2c(cc1Cc1cccc(Cl)c1F)c(=O)c(C(=O)O)cn2[C@H](CO)C(C)C	4000	0.9	9.8	–
CC(C)[C@@H](CO)n1cc(C(=O)O)c(=O)c2cc(Cc3cccc(Cl)c3F)ccc21	14000	7.5	–	–
O=C(O)/C(O)=C/C(=O)c1cccc(Cc2ccccc2)c1	> 30000	440	–	–
O=C(O)c1cn(CCO)c2ccc(Cc3cccc(Cl)c3F)cc2c1=O	> 6000	80	–	–
CCOC(=O)c1cnc2ccc(Cc3ccccc3)cc2c1O	> 30000	> 30000	–	> 100000
O=C(O)c1cnc2ccc(Cc3ccccc3)cc2c1O	> 30000	> 30000	–	–
COc1cc2c(cc1Cc1cccc(Cl)c1F)c(=O)c(C(=O)O)cn2[C@@H](CO)C(C)C	4200	109	–	–
O=C(O)c1c[nH]c2ccc(Cc3ccc(Cl)cc3)cc2c1=O	> 6000	> 6000	–	> 100000
O=C(O)c1c[nH]c2ccc(Cc3ccccc3C(F)(F)F)cc2c1=O	14800	> 6000	–	720
COc1ccccc1Cc1ccc2[nH]cc(C(=O)O)c(=O)c2c1	16600	> 6000	–	1170
O=C(O)c1c[nH]c2ccc(Cc3cc(Cl)ccc3Cl)cc2c1=O	13200	> 6000	–	250
O=C(O)c1cn(CCO)c2cc(F)c(Cc3cccc(Cl)c3Cl)cc2c1=O	9800	130	–	25
COc1cc2c(cc1Cc1cccc(Cl)c1Cl)c(=O)c(C(=O)O)cn2CCO	4200	60	–	12
Cc1cc2c(cc1Cc1cccc(Cl)c1Cl)c(=O)c(C(=O)O)cn2CCO	> 30000	180	–	41
N#Cc1cc2c(cc1Cc1cccc(Cl)c1Cl)c(=O)c(C(=O)O)cn2CCO	13900	2000	–	50
CC[C@@H](CO)n1cc(C(=O)O)c(=O)c2cc(Cc3cccc(Cl)c3F)ccc21	13000	17.1	–	9
CCC[C@@H](CO)n1cc(C(=O)O)c(=O)c2cc(Cc3cccc(Cl)c3F)c(OC)cc21	3100	1.3	–	5.8
Cn1cc(C(=O)O)c(=O)c2cc(Cc3cccc(Cl)c3Cl)ccc21	14400	450	–	83
O=C(O)c1cn(CCO)c2ccc(Cc3cccc(Cl)c3Cl)cc2c1=O	> 6000	100	–	21
O=C(O)c1cn(CCO)c2ccc(Cc3cccc(F)c3Cl)cc2c1=O	> 6000	340	–	44
NC(=O)CCn1cc(C(=O)O)c(=O)c2cc(Cc3cccc(Cl)c3Cl)ccc21	15100	2040	–	116
CCCn1cc(C(=O)O)c(=O)c2cc(Cc3cccc(Cl)c3Cl)ccc21	15600	640	–	55
O=C(O)c1cn(CCO)c2cc(C(F)(F)F)c(Cc3cccc(Cl)c3Cl)cc2c1=O	10000	> 6000	–	674
C[C@H](CO)n1cc(C(=O)O)c(=O)c2cc(Cc3cccc(Cl)c3F)ccc21	14400	116	–	38.3
Cn1cc(C(=O)O)c(=O)c2cc(Cc3ccccc3)ccc21	> 30000	> 30000	–	2300

Structure (SMILES)	CC50 at 120 h [1] [nM]	EC50 [2] [nM]	EC90 [3] [nM]	IC50 [4] [nM]
O=C(O)c1cn([C@H](CO)c2ccccc2)c2ccc(Cc3cccc(Cl)c3F)cc2c1=O	8700	51.6	–	9.8
O=C(O)c1cn(CCCO)c2ccc(Cc3cccc(Cl)c3Cl)cc2c1=O	15100	470	–	77
O=C(O)c1cn(CCO)c2ccc(Cc3cccc(Cl)c3Cl)c(F)c2c1=O	14300	1680	–	84
O=C(O)Cn1cc(C(=O)O)c(=O)c2cc(Cc3cccc(Cl)c3Cl)ccc21	> 30000	13600	–	32
O=C(O)c1c[nH]c2ccc(Cc3ccccc3Cl)cc2c1=O	> 6000	> 6000	–	410
O=C(O)c1c[nH]c2ccc(Cc3c(Cl)cccc3Cl)cc2c1=O	14900	> 6000	–	370
O=C(O)c1cn(CCO)c2cc(Cl)c(Cc3cccc(Cl)c3Cl)cc2c1=O	> 6000	510	–	43
O=C(O)c1c[nH]c2ccc(Cc3cccc(Cl)c3Cl)cc2c1=O	12600	3400	–	70
Cn1cc(C(=O)C(=O)O)c(=O)c2cc(Cc3ccccc3)ccc21	> 30000	> 30000	–	> 100000
NC(=O)c1c[nH]c2ccc(Cc3ccccc3)cc2c1=O	> 30000	> 30000	–	> 100000
O=C(O)c1cn(CCO)c2c(F)cc(Cc3cccc(Cl)c3Cl)cc2c1=O	> 30000	530	–	34
Cc1ccccc1Cc1ccc2[nH]cc(C(=O)O)c(=O)c2c1	18500	> 6000	–	1080
COc1cc2c(cc1Cc1cccc(Cl)c1F)c(=O)c(C(=O)O)cn2[C@H](CO)C1CCCCC1	3000	2.8	–	6.7
O=C(O)c1c[nH]c2ccc(Cc3cccc(Cl)c3)cc2c1=O	> 6000	> 6000	–	800
CCn1cc(C(=O)O)c(=O)c2cc(Cc3cccc(Cl)c3Cl)ccc21	16200	290	–	31
O=C(O)CCn1cc(C(=O)O)c(=O)c2cc(Cc3cccc(Cl)c3Cl)ccc21	> 30000	> 30000	–	38
O=C(O)c1c[nH]c2ccc(Cc3ccccc3F)cc2c1=O	> 30000	15900	–	500
NCCn1cc(C(=O)O)c(=O)c2cc(Cc3cccc(Cl)c3Cl)ccc21	5300	570	–	215
O=C(O)c1cn([C@H](CO)C2CCCCC2)c2ccc(Cc3cccc(Cl)c3F)cc2c1=O	7700	7.3	–	5.6
CCCCn1cc(C(=O)O)c(=O)c2cc(Cc3cccc(Cl)c3Cl)ccc21	15000	2340	–	65
CC(C)n1cc(C(=O)O)c(=O)c2cc(Cc3cccc(Cl)c3Cl)ccc21	> 6000	330	–	26
NC(=O)Cn1cc(C(=O)O)c(=O)c2cc(Cc3cccc(Cl)c3Cl)ccc21	22600	540	–	35
C[C@@H](CO)n1cc(C(=O)O)c(=O)c2cc(Cc3cccc(Cl)c3F)ccc21	13700	27.7	–	14.8
CCC[C@@H](CO)n1cc(C(=O)O)c(=O)c2cc(Cc3cccc(Cl)c3F)ccc21	12500	9.8	–	8.2
CC(C)(C)[C@@H](CO)n1cc(C(=O)O)c(=O)c2cc(Cc3cccc(Cl)c3F)ccc21	14400	1.3	–	6
